High-throughput results deposited in PubChem BioAssay by several laboratories.
HNF4A DNA FP: change in binding of human HNF4 alpha to DNA. P41235. HNF4a-FITC DNA binding, fluorescence polarization, 1 h. activity change, % at 10 µM. hit rate 0.3% among 360,000; in the data active means activity change above about 30%, passing the limit was not always enough
IDE inh: cellular human IDE inhibition | inhibition, % at 5.59 µM | P14735 | HEK cells, FAbetaB cleavage, fluorescence polarization | hit rate 0.41% among 320,000;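 active means percent inhibition above the average of all tested compounds plus 3 SD, set per screening campaign, cut at about 16% in these data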;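 further: IDE supplied by intact live HEK cells; FP after avidin binding of uncleaved biotin substrate so inhibition keeps polarization high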
TPT1 inhibitor: blocks Candida albicans tRNA 2'-phosphotransferase; recombinant caTPT1, FP RNA substrate dephosphorylation; hit rate 0.81% among 300,000; AID 1962; inhibition, % at 5 µM;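 active means inhibition above the mean of all tested compounds plus 3 SD, set per screening campaign, cut at about 24% in these data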
IDE cell activ: activators of human insulin-degrading enzyme in cells. hit rate 0.073% among 340,000. activation, % at 5.96 µM. P14735. HEK cells, FAbeta-B cleavage, fluorescence polarization; 0% vehicle, 100% cell-free pure enzyme wells;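 active means activation above the mean of all tested compounds plus 3 SD, set per screening campaign, cut at about 17% in these data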
Rpn11 inh: Rpn11 (human) deubiquitinase inhibition. inhibition, % at 20 µM. hit rate 0.59% among 360,000. human 26S proteasome, Ub4-pepOG fluorescence polarization; 20S core pre-blocked with epoxomicin. O00487. AID 588493;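 active means inhibition at 20 µM, scaled to each plate's controls, above about 33%, limit read from the data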
Target sequence (O00487 whole entry, looked up): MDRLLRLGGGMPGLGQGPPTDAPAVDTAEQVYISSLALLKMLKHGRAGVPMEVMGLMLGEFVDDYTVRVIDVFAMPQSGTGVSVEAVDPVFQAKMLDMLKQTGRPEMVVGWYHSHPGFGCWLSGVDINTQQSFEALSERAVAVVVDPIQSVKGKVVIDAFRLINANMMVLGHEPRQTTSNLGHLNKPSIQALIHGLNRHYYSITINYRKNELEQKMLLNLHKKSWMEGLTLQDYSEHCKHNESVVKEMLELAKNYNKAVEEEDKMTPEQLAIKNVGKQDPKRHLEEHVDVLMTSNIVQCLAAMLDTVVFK
CSN inh: CSN deneddylation inhibition. inhibition, % at 12.5 µM. Purified CSN, SCF-Nedd8-OG deneddylation, fluorescence polarization. hit rate 0.38% among 360,000. AID 651999;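 active means pattern-corrected inhibition above about 35%, with an unprinted fluorescence ratio check between 0.5 and 1.5, limit read from the data, passing the limit was not always enough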
Target sequence (Q92905 whole entry, looked up, one chain of several): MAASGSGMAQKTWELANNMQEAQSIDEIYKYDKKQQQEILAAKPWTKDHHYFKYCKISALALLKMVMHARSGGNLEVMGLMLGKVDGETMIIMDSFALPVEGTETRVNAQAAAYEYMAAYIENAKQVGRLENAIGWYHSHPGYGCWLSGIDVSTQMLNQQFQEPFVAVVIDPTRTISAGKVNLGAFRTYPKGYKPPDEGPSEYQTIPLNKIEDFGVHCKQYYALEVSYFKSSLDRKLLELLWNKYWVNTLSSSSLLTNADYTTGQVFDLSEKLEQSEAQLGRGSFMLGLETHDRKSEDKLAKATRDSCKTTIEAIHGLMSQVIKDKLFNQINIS
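Detection – fluorescence polarization · System – HEK293T-derived human Csn5 enzyme · Controls – substrate-only high control, full reaction low control · Timing – 90 min, room temperature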
caTPT1 confirm: TPT1 (C. albicans) inhibition, confirmation; shares compounds with TPT1 inhibitor; recombinant caTPT1, fluorescence polarization, RNase T1 coupled; inhibition, % at 5 µM; hit rate 74% among 2,400; AID 2149;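 active means inhibition above the primary screen limit, the mean inhibition of all tested compounds plus 3 SD, cut at about 25% in these data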
RNase T1 counter: RNase T1 inhibition in TPT1 counter-screen; shares compounds with TPT1 inhibitor; RNase T1 cleavage, fluorescence polarization, 1536-well; inhibition, % at 5 µM; hit rate 83% among 2,400; AID 2153;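 active means inhibition above the solvent-only control well mean plus 3 SD, limit set per screening run, cut at about 23% in these data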;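 further: inhibitors block cleavage so intact labeled substrate keeps polarization high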
Hits are given with their value; – = inactive; · = no result given; ! = a repeat was not active. Rows were chosen to be rich in hits. Some 1.7% of all compounds tested hit in one or more screens of this group.

SMILES	HNF4A DNA FP	IDE inh	TPT1 inhibitor	IDE cell activ	Rpn11 inh	CSN inh	caTPT1 confirm	RNase T1 counter
CCNC(=O)C1CCCN(C(=O)C(c2ccccc2)c2ccccc2)CC1 (stereo not given)	–	·	·	·	–	–	·	·
O=C(Nc1ccccc1)NC1CCN(Cc2ccccc2)CC1	–	–	30	–	–	–	–	–
c1ccc(-n2cnnc2SCc2nc3ccccc3s2)cc1	–	–	33.0	–	–	–	49.2	60.8
COc1ccc(NC(=O)C2CCCN2C(=O)Oc2ccccc2)cc1 (stereo not given)	–	–	47.3	–	–	–	–	–
Cc1ccc(NC(=S)Nc2cccc3cnccc23)c(C)c1	–	–	–	–	–	–	·	·
CC1C/C(=C/c2ccco2)C(=O)/C(=C/c2ccco2)C1 (stereo not given)	·	–	61	·	·	·	62	71
O=C(CN1CCCCC1)Nc1ccccc1	–	–	–	–	–	–	·	·
CC(C)NC(=O)/C(C#N)=C/c1ccc(N(C)C)o1	–	–	157.6	–	·	–	176.7	166.8
O=C(NNC(=O)c1cccc2ccccc12)c1ccccc1O	–	–	–	–	–	–	·	·
Cc1cccc(NC(=O)C2C3C=CC(O3)C2C(=O)O)c1 (stereo not given)	·	–	–	·	·	·	·	·
CN1/C(=C/C2CC(=O)N(c3ccc([N+](=O)[O-])cc3)C2=O)C(C)(C)c2ccccc21 (stereo not given)	–	–	25	–	–	–	–	–
COc1ccc(NC(=O)CSc2ccc3c4c(cccc24)C(=O)c2ccccc2-3)cc1	–	–	26	–	–	–	28	41
COc1cccc(NC(=O)C2(C)CCN2C(=O)CC2CC2)c1 (stereo not given)	–	·	·	·	–	–	·	·
CCOC(=O)c1nnn2c1nc(SCC(C)=O)c1ccccc12	–	–	–	·	–	–	·	·
O=C(O)c1cc(N2CCCCC2)ccn1	–	·	·	–	–	–	·	·
COc1cccc(S(=O)(=O)Nc2ccc(C(=O)NCc3ccco3)cc2)c1	–	–	28	–	–	–	–	–
COc1ccc2nc(Cl)c(C#N)cc2c1	–	–	–	–	–	–	·	·
COC(=O)Cc1c(OC)ccn(CCc2c[nH]c3ccccc23)c1=O	–	–	–	–	–	–	·	·
Cc1c(-c2ccc(O)cc2)nc2nc(-c3ccccc3)c(-c3ccccc3)nn12	·	92	27	·	·	·	49	67
Oc1ccc(N2CCN(c3nnnn3-c3ccccc3)CC2)cc1	–	–	–	–	–	–	·	·
O=[N+]([O-])c1ccc2c(c1)CNc1ccccc1O2	–	–	–	–	–	–	·	·
COc1cccc(NC(=O)c2cccc(N3C(=O)C4CCC(C)CC4C3=O)c2)c1 (stereo not given)	–	–	–	–	–	–	·	·
Cc1ccsc1/C=C/C1=Cc2c(sc(NC(=O)CSc3n[nH]c(N)n3)c2C#N)C(C)(C)C1	–	–	–	–	–	–	·	·
CCOc1ccccc1N1CCN(c2nc(N)c(C#N)c(CC#N)c2C#N)CC1	–	–	27.9	–	–	–	30.0	41.9
Cc1ccc(C2NC(=O)c3c(sc4c3CCN(C)C4)N2)s1 (stereo not given)	–	–	64.4	–	·	–	38.5	47.4
SMILES	HNF4A DNA FP	IDE inh	TPT1 inhibitor	IDE cell activ	Rpn11 inh	CSN inh	caTPT1 confirm	RNase T1 counter
CC(C)NC(=O)CCCN1C(=O)c2ccccc2Sc2ncccc21	–	–	–	–	–	–	·	·
O=S(=O)(c1ccc(NC(=S)N/N=C/c2c3ccccc3cc3ccccc23)cc1)N1CCOCC1	–	–	72.6	–	–	–	99.5	104.5
Cc1cc(/C=C2/C(=O)N(C)C(=S)N2C)c(C)n1C1CC1	–	–	30	–	–	–	46	55
COC(=O)c1c(NC(=O)CN2C(=O)NC3(CCC(C)CC3)C2=O)sc2c1CCC2 (stereo not given)	–	–	·	–	–	–	·	·
COc1ccccc1CNS(=O)(=O)CCNC(=O)c1ccccc1	–	–	–	–	–	–	·	·
Cc1ccn2c(NC3CCCC3)c(-c3ccncc3)nc2c1	–	–	–	–	–	–	·	·
O=c1oc2c(CN3CCCCC3)c(O)ccc2cc1-c1nc2ccccc2[nH]1	–	·	·	–	–	–	·	·
COc1ccc(OCC(=O)NC(=S)Nc2ccc(S(=O)(=O)Nc3cc(C)on3)cc2)cc1	–	–	–	–	–	–	·	·
CN(C)c1ccc(C(=O)c2ccccc2)cc1	–	–	48	–	–	–	–	–
Cc1cc(N2C(=O)c3ccc(C(=O)Nc4ccc(CC(=O)O)cc4)cc3C2=O)no1	–	–	–	–	–	–	·	·
COc1ccc(-c2cc(=O)c3ccc(O)cc3o2)cc1OC	–	·	·	·	–	–	·	·
CCCCNc1c(-c2ccc(-c3ccc(C(C)=O)cc3)c(OC)c2)nc2cnccn12	–	–	26.4	–	–	–	51.8	62.5
COc1ccccc1CN1CC(C(=O)NCc2cc(F)ccc2C)CCC1=O (stereo not given)	–	·	·	–	–	–	·	·
CCN1CCN(Cc2ccc(NC(=O)c3ccc(C)c(/C=C/c4cnc(Nc5cc(N6CCNCC6)nc(C)n5)cn4)c3)cc2C(F)(F)F)CC1	–	–	77.7	–	·	56.9!	83.5	86.8
Cc1ccc(NC(=O)c2cc(S(=O)(=O)N3CCOCC3)c(Br)s2)cc1	–	–	29.4	–	–	–	–	–
COc1cc([N+](=O)[O-])ccc1N/C=C/C(=O)c1cccs1	–	–	166.6	–	·	–	143.4	136.2
CCOC(=O)c1c(/N=C/N(C)C)sc(/C=N/Nc2ccccc2)c1-c1ccc(Cl)cc1	–	–	40.2	–	42.9	–	29.2	43.3
CC(C)(C)c1ccc(/C=C2\Oc3cc(O)ccc3C2=O)cc1	–	–	30	–	–	–	67	72
CCN(CC)CCCNC(=O)c1cc2c(-c3cccc(OC)c3)nn(C)c2s1	–	–	36.7	–	–	–	–	–
Cc1ccc(O)c(NC(=O)C2CCCN2C(=O)OCc2ccccc2)c1 (stereo not given)	–	–	–	–	–	–	·	·
COc1ccc(-c2cc(C(F)(F)F)c3c(n2)sc2c(O)cc(=O)[nH]c23)c(OC)c1	–	–	68.9	–	·	–	82.1	84.7
CCc1nnc(NS(=O)(=O)c2ccc(Nc3ccc([N+](=O)[O-])c4nonc34)cc2)s1	38.2	–	27.4	–	–	–	32.8	49.3
Cc1ccc(N/C=C/C(=O)c2ccco2)c(O)c1	–	–	29.3	–	–	–	46.3	55.2
Cc1ccc(Nc2cnn(C34CC5CC(CC(CC(=O)O)(C5)C3)C4)c(=O)c2Cl)cc1	–	–	–	–	–	–	·	·
COc1ccc(-c2ccc(-c3noc(-c4cccs4)n3)c(OC)n2)cc1	–	–	26.1	–	·	–	28.3	38.6
Cc1nc(NC(=O)/C=C/c2ccco2)sc1C	–	–	–	–	–	–	·	·
CNc1ccc(Br)cc(C(=O)/C=C/c2ccc(OC)cc2)c1=O	–	–	52.8	–	–	–	36.1	46.5
